Assay results reported in ChEMBL document CHEMBL4673376 (Bioorg Med Chem Lett, 2021).
pIC50, pKi: −log10 of the molar value.

What was measured:
[1] = Inhibition of rat intestinal sucrase; type: tissue-based, Intestine
Outline: (§1)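 Enzyme preparations came from small intestine tissue (rat or human, as the line states). Inhibition is reported as IC50.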

[2] = Inhibition of rat intestinal isomaltase; type: tissue-based, Intestine; outline: as §1
[3] = molecular target: T1, Maltase-glucoamylase (Homo sapiens, UniProt O43451); experiment: Inhibition of human intestinal maltase; type: tissue-based, Intestine; outline: as §1
T1 sequence (O43451 whole entry): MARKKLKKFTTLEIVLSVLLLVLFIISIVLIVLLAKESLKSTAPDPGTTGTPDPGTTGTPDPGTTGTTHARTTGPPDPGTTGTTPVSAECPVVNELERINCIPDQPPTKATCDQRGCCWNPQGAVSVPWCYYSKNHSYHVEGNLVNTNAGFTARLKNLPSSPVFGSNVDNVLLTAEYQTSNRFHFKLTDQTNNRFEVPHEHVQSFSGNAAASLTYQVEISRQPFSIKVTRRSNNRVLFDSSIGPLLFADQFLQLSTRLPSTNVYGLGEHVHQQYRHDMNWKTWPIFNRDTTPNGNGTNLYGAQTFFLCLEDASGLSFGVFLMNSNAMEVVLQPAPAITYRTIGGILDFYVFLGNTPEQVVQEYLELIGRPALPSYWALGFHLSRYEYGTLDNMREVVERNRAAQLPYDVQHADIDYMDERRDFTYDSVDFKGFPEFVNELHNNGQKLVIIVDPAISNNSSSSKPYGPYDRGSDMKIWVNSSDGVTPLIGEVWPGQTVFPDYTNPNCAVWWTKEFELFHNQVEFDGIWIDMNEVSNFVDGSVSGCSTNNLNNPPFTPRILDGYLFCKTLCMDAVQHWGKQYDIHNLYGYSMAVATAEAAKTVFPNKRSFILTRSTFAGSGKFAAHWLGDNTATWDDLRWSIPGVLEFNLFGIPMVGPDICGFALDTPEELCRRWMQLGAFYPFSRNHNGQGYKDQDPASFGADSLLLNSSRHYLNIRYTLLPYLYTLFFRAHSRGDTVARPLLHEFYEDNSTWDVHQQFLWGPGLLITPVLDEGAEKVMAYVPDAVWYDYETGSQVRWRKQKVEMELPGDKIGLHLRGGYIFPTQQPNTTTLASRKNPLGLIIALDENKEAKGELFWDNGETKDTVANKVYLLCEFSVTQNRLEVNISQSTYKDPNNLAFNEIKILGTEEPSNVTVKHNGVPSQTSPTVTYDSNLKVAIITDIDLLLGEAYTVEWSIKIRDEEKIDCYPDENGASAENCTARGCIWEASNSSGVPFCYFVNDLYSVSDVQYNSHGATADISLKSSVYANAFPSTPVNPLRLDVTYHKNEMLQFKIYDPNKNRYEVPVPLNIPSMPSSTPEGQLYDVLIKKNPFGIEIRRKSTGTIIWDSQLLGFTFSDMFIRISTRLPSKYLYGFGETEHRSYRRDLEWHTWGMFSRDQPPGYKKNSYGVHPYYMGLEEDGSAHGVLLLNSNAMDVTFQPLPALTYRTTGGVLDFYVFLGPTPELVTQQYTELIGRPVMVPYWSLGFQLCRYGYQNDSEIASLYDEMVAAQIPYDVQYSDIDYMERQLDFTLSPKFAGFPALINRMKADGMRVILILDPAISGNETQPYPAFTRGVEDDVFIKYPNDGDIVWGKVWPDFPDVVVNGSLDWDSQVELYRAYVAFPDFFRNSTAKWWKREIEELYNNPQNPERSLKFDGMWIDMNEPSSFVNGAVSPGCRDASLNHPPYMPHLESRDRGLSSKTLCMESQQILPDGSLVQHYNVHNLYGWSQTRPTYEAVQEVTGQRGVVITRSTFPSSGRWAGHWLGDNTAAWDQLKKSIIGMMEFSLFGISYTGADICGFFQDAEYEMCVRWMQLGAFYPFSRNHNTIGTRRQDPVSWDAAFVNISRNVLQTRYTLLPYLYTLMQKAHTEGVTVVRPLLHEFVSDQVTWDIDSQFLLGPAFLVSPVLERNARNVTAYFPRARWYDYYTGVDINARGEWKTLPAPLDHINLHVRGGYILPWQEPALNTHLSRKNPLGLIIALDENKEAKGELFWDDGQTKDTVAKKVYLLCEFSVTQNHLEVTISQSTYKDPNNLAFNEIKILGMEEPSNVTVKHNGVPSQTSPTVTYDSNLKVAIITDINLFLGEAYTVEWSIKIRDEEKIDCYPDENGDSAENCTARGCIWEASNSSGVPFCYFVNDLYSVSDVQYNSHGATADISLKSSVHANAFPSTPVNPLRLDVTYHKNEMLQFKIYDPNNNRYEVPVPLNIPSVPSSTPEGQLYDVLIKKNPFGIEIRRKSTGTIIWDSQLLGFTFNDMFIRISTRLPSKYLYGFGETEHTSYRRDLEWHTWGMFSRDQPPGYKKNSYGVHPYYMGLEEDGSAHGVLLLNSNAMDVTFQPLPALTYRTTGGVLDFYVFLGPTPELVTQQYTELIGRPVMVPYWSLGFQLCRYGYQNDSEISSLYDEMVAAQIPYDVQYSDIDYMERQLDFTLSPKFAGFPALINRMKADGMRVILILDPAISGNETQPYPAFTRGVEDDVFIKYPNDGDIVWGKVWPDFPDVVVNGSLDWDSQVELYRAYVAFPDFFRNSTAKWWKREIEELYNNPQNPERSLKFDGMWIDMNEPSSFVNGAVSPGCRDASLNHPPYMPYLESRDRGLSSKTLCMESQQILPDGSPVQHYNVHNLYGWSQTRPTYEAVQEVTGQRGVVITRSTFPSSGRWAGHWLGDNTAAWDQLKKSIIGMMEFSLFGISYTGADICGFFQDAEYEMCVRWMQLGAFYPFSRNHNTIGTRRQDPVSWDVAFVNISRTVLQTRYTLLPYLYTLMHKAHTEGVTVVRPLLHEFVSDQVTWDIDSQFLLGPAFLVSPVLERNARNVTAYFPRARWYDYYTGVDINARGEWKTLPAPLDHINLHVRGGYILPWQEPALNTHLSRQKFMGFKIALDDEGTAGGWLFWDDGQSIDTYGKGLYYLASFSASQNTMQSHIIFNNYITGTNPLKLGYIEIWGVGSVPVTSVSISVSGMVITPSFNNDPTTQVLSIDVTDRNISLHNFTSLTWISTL

[4] = Inhibition of rat intestinal maltase; type: tissue-based, Intestine; outline: as §1
[5] = molecular target: T1, Maltase-glucoamylase; experiment: Inhibition of recombinant human maltase-glucoamylase using p-nitrophenyl-alpha-D-glucopyranoside as substrate incubated for 35 mins by microtiter plate reader analysis
[6] = molecular target: T1, Maltase-glucoamylase; experiment: Inhibition of human intestinal maltase using maltose as substrate incubated for 30 mins and immediately heated for 2 mins by glucose oxidase method; type: tissue-based, Intestine; outline: as §1
[7] = Inhibition of rat intestinal sucrase using sucrose as substrate incubated for 30 mins and immediately heated for 2 mins by glucose oxidase method; type: tissue-based, Intestine; outline: as §1
[8] = Inhibition of rat intestinal isomaltase using isomaltose as substrate incubated for 30 mins and immediately heated for 2 mins by glucose oxidase method; type: tissue-based, Intestine; outline: as §1
[9] = Inhibition of rat intestinal maltase using maltose as substrate incubated for 30 mins and immediately heated for 2 mins by glucose oxidase method; type: tissue-based, Intestine; outline: as §1

pIC50 [1] | pIC50 [2] | pIC50 [3] | pIC50 [4] | pKi [5] | pIC50 [6] | pIC50 [7] | pIC50 [8] | pIC50 [9] | Structure (SMILES)
6.54 | 5.32 | 5.77 | 5.11 |  |  |  |  |  | CCCCCC[C@@H](O)[C@H](OS(=O)(=O)[O-])[C@H](O)C[S@+]1C[C@@H](O)[C@H](O)[C@H]1CO
 |  |  |  | 5.22 |  |  |  |  | CCCCCCCCCCCCCC[S@+]1C[C@@H](O)[C@H](O)[C@H]1CO
6.14 | 5.54 | 5.32 | 5.27 |  |  |  |  |  | CCC[C@@H](O)[C@H](OS(=O)(=O)[O-])[C@H](O)C[S@+]1C[C@@H](O)[C@H](O)[C@H]1CO
6.42 | 6.40 | 5.70 | 5.60 |  |  |  |  |  | CCCCCCCC[C@@H](O)[C@H](O)[C@H](O)C[S@+]1C[C@@H](O)[C@H](O)[C@H]1CO
5.85 | 6.31 | 5.30 | 5.32 |  |  |  |  |  | CCC[C@@H](O)[C@H](O)[C@H](O)C[S@+]1C[C@@H](O)[C@H](O)[C@H]1CO
6.77 | 5.36 | 5.82 | 5.20 |  |  |  |  |  | CCCCCCCCCC[C@@H](O)[C@H](OS(=O)(=O)[O-])[C@H](O)C[S@+]1C[C@@H](O)[C@H](O)[C@H]1CO
6.82 | 5.27 | 5.92 | 5.14 |  |  |  |  |  | CCCCCCCC[C@@H](O)[C@H](OS(=O)(=O)[O-])[C@H](O)C[S@+]1C[C@@H](O)[C@H](O)[C@H]1CO
 |  |  |  | 4.49 |  |  |  |  | CCCC[S+]1C[C@@H](O)[C@H](O)[C@H]1CO (single isomer, unassigned)
5.82 | 3.19 |  | 5.77 |  |  |  |  |  | C[C@H]1O[C@H](O[C@H]2[C@H](O)[C@@H](O)[C@@H](O[C@H]3[C@H](O)[C@@H](O)C(O)O[C@@H]3CO)O[C@@H]2CO)[C@H](O)[C@@H](O)[C@@H]1N[C@H]1C=C(CO)[C@@H](O)[C@H](O)[C@H]1O (stereo partly specified) [ACARBOSE]
 |  |  |  |  | 5.05 | 5.89 | 6.52 | 5.10 | [O-][C@@H](CO)[C@H](O)C[S@+]1C[C@@H](O)[C@H](O)[C@H]1CO [NEOSALACINOL]
 |  |  |  |  |  | 5.80 | 5.89 | 5.28 | O=S(=O)([O-])O[C@@H](CO)[C@H](O)C[S@+]1C[C@@H](O)[C@H](O)[C@H]1CO [SALACINOL]
